Measured values collected from several papers.
Protocols differ between the studies behind these lines.
EGFR del747-752/P753S: Epidermal growth factor receptor (EGFR, Homo sapiens, UniProt P00533, del747-752/P753S)
EGFR: Epidermal growth factor receptor (EGFR, Homo sapiens, UniProt P00533)
EGFR L858R/T790M: Epidermal growth factor receptor (EGFR, Homo sapiens, UniProt P00533, L858R/T790M)
EGFR L858R: Epidermal growth factor receptor (EGFR, Homo sapiens, UniProt P00533, L858R)
EGFR T790M: Epidermal growth factor receptor (EGFR, Homo sapiens, UniProt P00533, T790M)

| SMILES | target | effect on | mode | method | tested at | endpoint | result |
| --- | --- | --- | --- | --- | --- | --- | --- |
| FC(F)(F)c1ccc2c(c1)nc(-c1cccnc1)n2C1CC1 | EGFR del747-752/P753S | cell-free assay | – | competition with immobilised ligand | 1 µM | remaining binding | 100% |
| CC(C)c1ccc(NC(=O)c2cccs2)c(-c2nc3ccccc3[nH]c2=O)c1 | EGFR | enzyme activity | inhibitor | – | 1 µM | activity vs control | 93% |
| Cc1ccc(C(=O)Nc2ccc(CN3CCN(C)CC3)c(C(F)(F)F)c2)cc1C#Cc1cnc2cccnn12 | Epidermal growth factor receptor (EGFR, Homo sapiens, UniProt P00533, L861Q) | cell-free assay | – | – | 23.5 nM | remaining signal | 92% |
| CC(C)[C@@H]1NC(=O)[C@H](CCCNC(=N)N)NC(=O)[C@H](Cc2ccc(O)cc2)NC(=O)[C@H](C(C)C)NC(=O)[C@H](C(C)C)NC(=O)[C@H](CCCNC(=N)N)NC(=O)[C@H](CC(=O)O)NC(=O)[C@H](CC(=O)O)NC(=O)[C@H](C)NC(=O)[C@H](Cc2ccc(O)cc2)NC(=O)[C@H](Cc2ccc(O)cc2)NC(=O)[C@H](Cc2ccccc2)NC(=O)[C@@H](Cc2ccc(O)cc2)NC(=O)CSC[C@@H](C(=O)NCC(N)=O)NC(=O)[C@H](C)NC1=O | EGFR | binding | – | SPR | – | kon | 166000 M⁻¹ s⁻¹ |
| CNCc1ccccc1-c1csc([C@H](C)Nc2nc(C)nc3cc(OC)c(OC)cc23)c1 | EGFR L858R/T790M | cell-free assay | – | competition with immobilised ligand | 1 µM | remaining binding | 87% |
| O=C(Nc1cnn(-c2csc(C(=O)NC3COC3)c2)c1)Nc1ccccc1Cl | EGFR | enzyme activity | inhibitor | – | 5 µM | remaining activity | 99.7% |
| CSc1cccnc1N1CCN(Cc2nc3ccccc3[nH]2)CC1 | EGFR L858R | cell-free assay | – | competition with immobilised ligand | 1 µM | remaining binding | 100% |
| C[C@@H]1CCN(c2nccc(-c3cnn4ncccc34)n2)C1 | Epidermal growth factor receptor (EGFR, Homo sapiens, UniProt P00533, G719C) | binding | – | – | 1 µM | remaining binding | 87% |
| Cc1cnc(NC2CCOCC2)nc1-n1cnc(C(=O)NC(CN)c2cc(F)cc(Cl)c2)c1 (centres unmarked) | EGFR L858R/T790M | enzyme activity | inhibitor | radiometric | 1 µM | remaining activity | 109% |
| CCC(=O)Nc1cc(Nc2nc(N3CCc4sccc4C3)c3cccnc3n2)c(OC)cc1N1CCSCC1 | EGFR L858R/T790M | enzyme activity | inhibitor | ELISA | 0.1 µM | inhibition | 28.8% |
| CN(C)c1nccc(-c2cnc3ncccn23)n1 | EGFR L858R | binding | – | – | 1 µM | remaining binding | 89% |
| CCC(=O)N[C@H]1CC[C@@H](C(=O)N(C)c2ccc(-c3nc4ccccc4o3)cc2)C1 | EGFR del747-752/P753S | cell-free assay | – | competition with immobilised ligand | 1 µM | remaining binding | 79% |
| N[C@H]1CCN(c2nccc(-c3cnn4ncccc34)n2)C1 | Epidermal growth factor receptor (EGFR, Homo sapiens, UniProt P00533, del752-759) | binding | – | – | 1 µM | remaining binding | 88% |
| O=C(Nc1cccnn1)N1CCC(=Cc2cccc(Oc3ccc(C(F)(F)F)cn3)c2)CC1 | EGFR L858R/T790M | cell-free assay | – | competition with immobilised ligand | 1 µM | remaining binding | 99% |
| Nc1ncnc2occ(-c3ccc(NC(=O)Nc4cc(C(F)(F)F)ccc4F)cc3)c12 | EGFR L858R | cell-free assay | – | – | 20 µM | remaining signal | 19% |
| CC/C(=N\NC(=O)NCc1cccc(O)c1)c1ccc(O)c(C)c1O | EGFR T790M | enzyme activity | inhibitor | – | 0.1 µM | inhibition | 1.5% |
| Cc1cnn2ncc(-c3ccnc(N(C)C)n3)c2c1 | Epidermal growth factor receptor (EGFR, Homo sapiens, UniProt P00533, G719S) | binding | – | – | 1 µM | remaining binding | 100% |
| COc1cc(-c2cn(C3CCc4ccccc4N(CC(F)(F)F)C3=O)nn2)ccc1-n1ccc(C)n1 (centres unmarked) | Epidermal growth factor receptor (EGFR, Homo sapiens, UniProt P00533, del746-750) | cell-free assay | – | competition with immobilised ligand | 1 µM | remaining binding | 100% |
| CCOc1cc2ncnc(Nc3cccc(Br)c3)c2cc1OCC | EGFR | cell-free assay | – | – | 0.5 µM | remaining signal | 2.02% |
| O=C(c1ccc(Nc2ncc(Cl)c(-c3ccc(Cl)s3)n2)cc1)N1CCC(N2CCCC2)CC1 | EGFR T790M | binding | – | competition with immobilised ligand | 1 µM | remaining binding | 63% |
